Screening data deposited in PubChem BioAssay by Sanford-Burnham Center for Chemical Genomics.
Diaphorase inh = diaphorase inhibitors and chemical oxidizers, primary screen, counter-screen for diaphorase-coupled primary assays, biochemical, uHTS, resorufin fluorescence; inhibition, % at 20 µM; 190,000 tested, 0.69% active; diaphorase resazurin-to-resorufin fluorescence, NADH, 16 min; bacterial (C. kluyveri) enzyme, not human;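 active = primary screen inhibition at 20 µM above a set limit, cut at about 50% in these data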;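 note: plate controls were DMSO with full reaction for no effect and wells lacking NADH for full effect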
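Benchmarks: positive control wells lacking NADH, neutral wells with DMSO only. System: bacterial diaphorase enzyme (C. kluyveri). Input: 0.14 U/mL diaphorase, enzyme working solution. Detection: resorufin fluorescence, excitation 544 nm, emission 590 nm. Times: 16-min room-temperature incubation before reading.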
PMI act hi M6P = human PMI activators, high substrate, primary screen, biochemical, fluorescence intensity, near-saturating mannose 6-phosphate | Mannose-6-phosphate isomerase (Homo sapiens), P34949 | coupled PMI enzyme assay, resazurin fluorescence, 20 min; active compounds read high; 1 = untreated enzyme, 0 = substrate-free blank | activation factor at 20 µM | 190,000 tested, 0.34% active | AID 1216, 2008;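 active = activation factor of 2 or more at 20 µM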
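Material: human phosphomannose isomerase with PGI, G6PDH, diaphorase coupling enzymes / Reagent: Man-6-P substrate 1.0 mM / Dosing: single compound dose of 20 µM, 1% DMSO final / Incubation: enzyme reaction with compound 20 min at room temperature / Signal: resorufin fluorescence (Ex 544/Em 590 nm) from resazurin via diaphorase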
Diaphorase act = compounds boosting diaphorase resazurin reduction – biochemical, uHTS, resorufin fluorescence, counter-screen for diaphorase-coupled primary assays, primary screen. Diaphorase/resazurin coupled assay, 16 min; active compounds read high; 1 = vehicle wells, 0 = NADH-free wells. activation factor at 20 µM. 190,000 tested, 0.005% active;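 active = diaphorase activity raised at least twofold by the compound at 20 µM; inactive = activation factor below 2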
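Material: Clostridium kluyveri diaphorase, purified enzyme; Quantity: enzyme 0.07 U/mL final; Medium: HEPES pH 7.4 buffer with MgCl2 and Tween 20; Dosing: single compound dose of 20 µM, 1% DMSO final; Schedule: 16 min reaction at room temperature; Measured by: red resorufin fluorescence at 544/590 nm excitation/emission.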
FLuc act counter = FLuc activators, initial screening, artefact control for FLuc-dependent activation tests, biochemical, ATPlite luminescence. AID 1027, 2008. activation factor at 10 µM. Luciferin 4-monooxygenase (Photinus pyralis), P08659. ATPlite luciferase biochemical, 10 min; 0 = ATP-free wells, 1 = DMSO control. 200,000 tested, under 10 active;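 active = luciferase activation factor, scaled between plate controls, of at least 2 with compound at 10 µM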
Target sequence (P08659 whole entry, looked up): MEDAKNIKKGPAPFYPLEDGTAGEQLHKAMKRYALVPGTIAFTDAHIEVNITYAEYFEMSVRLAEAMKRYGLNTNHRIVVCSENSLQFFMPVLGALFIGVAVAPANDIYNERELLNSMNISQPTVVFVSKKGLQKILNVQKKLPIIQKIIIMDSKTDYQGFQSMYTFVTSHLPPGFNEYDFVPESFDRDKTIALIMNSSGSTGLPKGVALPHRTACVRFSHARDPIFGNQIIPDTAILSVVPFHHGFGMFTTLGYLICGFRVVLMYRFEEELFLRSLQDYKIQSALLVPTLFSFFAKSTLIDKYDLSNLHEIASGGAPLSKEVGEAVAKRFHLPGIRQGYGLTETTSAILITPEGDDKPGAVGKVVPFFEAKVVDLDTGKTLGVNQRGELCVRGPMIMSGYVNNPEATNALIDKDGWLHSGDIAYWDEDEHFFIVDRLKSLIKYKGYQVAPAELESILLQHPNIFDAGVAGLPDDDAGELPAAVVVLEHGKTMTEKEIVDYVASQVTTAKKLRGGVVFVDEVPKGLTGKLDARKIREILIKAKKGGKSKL
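test system = cell-free luciferase reagent | medium = PBS as buffer for the ATP substrate | dosing = test compounds dosed from 2 mM stocks in 100% DMSO | incubation = 10 min at ambient temperature | detection = luminescence measurement of luciferase light output | benchmarks = low control with PBS replacing ATP, high control enzyme plus ATP without compound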
FLuc inh counter = firefly luciferase enzyme inhibitors, primary screen, artefact control for luciferase-based inhibitor screens, biochemical, luminescence, ATPLite | AID 1006, 2008 | 10 min | inhibition, % at 10 µM | Luciferin 4-monooxygenase (Photinus pyralis), P08659 | 200,000 tested, 1.5% active;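 active = inhibition above about 50% when tested at 10 µM, limit read from the data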
PMI act = activators of human PMI, primary screen, biochemical, fluorescence intensity, near-Km mannose 6-phosphate. purified human PMI, coupled resazurin fluorescence, 20 min; active compounds read high; 1 = vehicle control, 0 substrate-free wells. activation factor at 20 µM. 190,000 tested, 0.005% active. Mannose-6-phosphate isomerase (Homo sapiens), P34949. AID 1214, 2008;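 active = activation factor of 2 or more at 20 µM, relative to plate controls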
An asterisk follows results filed as active; . = no result given. The list is not random: actives were taken first. Their share in the collection is about 2.5%.

SMILES	Diaphorase inh	PMI act hi M6P	Diaphorase act	FLuc act counter	FLuc inh counter	PMI act
COc1ccc(/C=N/Nc2cc(OC)ncn2)cc1	11	0.9	0.9	0.2	83*	0.9
Cc1sc(=NC(=O)c2ccco2)n(C)c1-c1ccc(F)cc1	15	1	0.8	0.2	80*	0.9
C/C(=N\Nc1ccccc1)c1c(O)cc(C)oc1=O	8	2.6*	0.9	1.1	-7	1.9
CC1CC(C)(C)N(C(=O)CN2C(=O)c3ccccc3C2=O)c2ccccc21 (configuration not stated)	21	1	0.8	1.1	-6	1
Cc1ccnc(NC(=O)c2sc3ccccc3c2Cl)c1	6	1.1	0.9	0.1	92*	1.1
COc1cc(/C=C2\SC(=O)N(CCN)C2=O)ccc1OS(=O)(=O)c1cc(C)ccc1C	-76	1.1	1.8	1	-2	1.1
CN(C)C(=O)c1cn(-c2ccccc2)nc1-c1cc2ccccc2oc1=O	-8	1	1.1	1	-3	1
O=C(NCCc1ccccc1)c1ccc(NCC2CCCO2)c([N+](=O)[O-])c1 (configuration not stated)	-4	1	1	1	0	1
CN(C)S(=O)(=O)c1ccc2nc(NC(=O)c3cccnc3)sc2c1	9	1.2	0.9	0.4	55*	1
CCN1CCN(C(C(=O)NC2CCCCC2)c2ccc(Cl)cc2)CC1 (configuration not stated)	2	1	1	1	1	0.9
O=C(Nc1nc2cc3c(cc2s1)OCCO3)c1ccncc1	5	1.1	1	0.2	76*	1.3
CCc1cc(/C(Cc2ccccn2)=N\Nc2ccccc2)c(O)cc1O	24	2.1*	0.8	1	-4	1.6
Cc1nc2c3cc(Cl)ccc3n(CCN3CCCCC3)c2s1	6	1.1	0.9	1.1	-10	1
COc1ccc(-c2cn3cc(C)ccc3n2)cc1F	-3	1.1	1	0.1	93*	1
CCOC(=O)NC1(Nc2ccc(C)cc2)Oc2ccccc2O1	54*	0.4	0.5	1	2	0.3
Cc1ccc(N(Cc2cc3cc(C)ccc3[nH]c2=O)S(=O)(=O)c2ccccc2)cc1	18	0.9	0.8	1	-2	0.9
CC(C)(C)c1ccc(OCC(=O)N/N=C/c2ccc(N3CCOCC3)cc2)cc1	26	0.8	0.7	0.9	14	0.9
CCn1c(-c2cc(-c3ccc(C)cc3)nc3ccccc23)n[nH]c1=S	15	0.9	0.9	0.7	32	0.9
CCOc1ccccc1NS(=O)(=O)c1ccc2c(c1)n(C)c(=O)c(=O)n2C	7	1	0.9	1	-2	1.1
COc1ccc(-c2ccc(C(=O)O)o2)c([N+](=O)[O-])c1	69*	0.3	0.3	1	0	0.3
N#CC(C#N)=Cc1cccn1-c1ccc(S(N)(=O)=O)cc1	-3	1	1	1	-3	1
Cc1c(/C=N/Nc2ccc(F)cc2)c(O)n(C)c(=O)c1C#N	56*	1.1	0.4	1	-4	1.1
CCOC(=O)N1N=C(c2ccc(C)cc2)CC1(O)C(F)(F)F (configuration not stated)	-4	0.9	1	0.5	54*	1
CCS(=O)(=O)Nc1cc(-c2nc3cccnc3s2)ccc1C	0	1.1	1	0.8	16	1
CN1CCc2cccc3c2[C@H]1Cc1ccc(O)c(O)c1-3	78*	0.3	0.2	1	-1	0.2
SMILES	Diaphorase inh	PMI act hi M6P	Diaphorase act	FLuc act counter	FLuc inh counter	PMI act
CCc1ccc(C(=O)COC(=O)[C@@H](NC(N)=O)[C@@H](C)CC)cc1	4	1	1	0.1	89*	1
c1ccc(OCCSc2nnc3sc4ccccc4n23)cc1	16	1	0.8	0.2	80*	1
COc1ccc(-c2nc(=S)c3ccc4ccccc4c3[nH]2)cc1	9	2.3*	0.9	1	-1	1.7
Cc1ccc(/C(N)=N/OC(=O)c2ccc(F)cc2)cc1	4	1	1	0.3	68*	0.9
O=C1c2ccccc2C(=O)N1OCc1ccccc1[N+](=O)[O-]	8	0.9	0.9	0.9	13	0.9
Cn1cc(Cl)c(C(=O)Nc2cccc(Cl)c2Cl)n1	-2	1	1	1	3	1
COC(=O)c1nn(-c2ccccc2)c(=O)cc1Sc1ccc(Cl)cc1	24	1	0.8	1.1	-8	1
O=C1C(C=Nc2ccccc2)=C(O)c2ccccc21	12	1.1	0.9	0.1	86*	1
CCC(C(=O)NCc1ccco1)N(C(=O)CNS(=O)(=O)c1ccccc1)c1ccccc1C (configuration not stated)	10	1	0.9	1	-5	1
COc1ccc(CN2CCN(S(=O)(=O)c3ccc(NC(C)=O)cc3)CC2)cc1OC	12	1	0.9	1	-3	1
O=C(N/N=C/c1ccc(F)cc1)c1ccc(Br)cc1	9	0.9	0.9	0.8	19	1
N#Cc1cc2c(=O)n3ccccc3nc2n(-c2ccccc2Cl)c1=O	20	1.3	0.8	1.1	-9	1.2
Cc1cc(/C=N/NC(=O)c2cccs2)c(C)n1-c1cnccn1	14	0.9	0.9	0.5	55*	0.9
O=C(Nc1nc(COc2ccccc2)cs1)c1ccccc1F	6	1	0.9	1	-3	1
CC1CCN(c2ccc(C(=O)OCC(=O)NCCN3C(=O)CSC3=O)cc2[N+](=O)[O-])CC1	14	1	0.9	1	-1	1
CCOC(=O)c1cnc2c(-c3ccccc3)cnn2c1N	1	1	1	0.3	75*	1.1
COc1ccc(Nc2nc3[nH]c(=O)cc(O)c3s2)cc1	69*	0.4	0.3	0.9	11	0.5
COc1ccc(N=Cc2[nH]c3ccccc3c2O)cc1	40	0.7	0.6	0.1	86*	0.9
Cc1ccc(-c2cc(=O)c3ccccc3[nH]2)cc1	-6	1.2	1.1	0.7	28	1.3
